How the values were obtained:
Aminopeptidase N [1] = molecular target: T1, Aminopeptidase N (Sus scrofa, UniProt P15145); experiment: Inhibition of pig kidney microsomal APN assessed as hydrolysis of L-Leu-p-nitroanilide after 1 hr by spectrophotometry
T1 sequence (P15145 whole entry): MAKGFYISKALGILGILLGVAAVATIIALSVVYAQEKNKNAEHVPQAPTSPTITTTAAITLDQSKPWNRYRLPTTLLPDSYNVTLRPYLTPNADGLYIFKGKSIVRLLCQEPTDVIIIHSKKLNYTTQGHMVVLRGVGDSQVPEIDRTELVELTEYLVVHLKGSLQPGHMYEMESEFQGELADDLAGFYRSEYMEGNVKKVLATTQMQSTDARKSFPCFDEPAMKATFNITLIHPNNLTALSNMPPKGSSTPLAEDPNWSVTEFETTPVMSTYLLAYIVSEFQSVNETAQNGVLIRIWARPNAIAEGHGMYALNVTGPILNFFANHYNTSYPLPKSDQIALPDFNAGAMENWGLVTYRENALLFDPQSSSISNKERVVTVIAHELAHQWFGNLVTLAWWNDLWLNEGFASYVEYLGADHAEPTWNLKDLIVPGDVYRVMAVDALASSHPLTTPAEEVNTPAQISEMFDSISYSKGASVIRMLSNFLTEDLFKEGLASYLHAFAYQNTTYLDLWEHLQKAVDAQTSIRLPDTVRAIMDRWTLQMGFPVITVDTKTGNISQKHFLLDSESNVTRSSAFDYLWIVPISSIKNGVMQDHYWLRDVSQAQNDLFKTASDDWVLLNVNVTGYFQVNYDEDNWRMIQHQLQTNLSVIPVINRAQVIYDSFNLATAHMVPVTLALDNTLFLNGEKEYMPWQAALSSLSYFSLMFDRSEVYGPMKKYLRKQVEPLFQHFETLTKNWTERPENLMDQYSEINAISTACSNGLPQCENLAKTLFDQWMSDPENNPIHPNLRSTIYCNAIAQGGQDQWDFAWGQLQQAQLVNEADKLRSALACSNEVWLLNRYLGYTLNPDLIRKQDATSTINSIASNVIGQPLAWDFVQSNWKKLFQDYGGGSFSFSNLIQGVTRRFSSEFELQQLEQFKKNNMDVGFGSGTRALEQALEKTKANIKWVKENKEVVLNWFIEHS
How it was run: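 Porcine kidney microsomal aminopeptidase in 50 mM PBS, pH 7.2, with L-Leu-p-nitroanilide as substrate. Incubated with a range of inhibitor concentrations at 37 °C. Triplicate experiments, reported as mean ± standard deviation.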

[2] = molecular target: 72 kDa type IV collagenase (Homo sapiens, UniProt P08253); experiment: Inhibition of human MMP-2 after 30 mins by spectrophotometry
Chain of 72 kDa type IV collagenase (P08253 whole entry): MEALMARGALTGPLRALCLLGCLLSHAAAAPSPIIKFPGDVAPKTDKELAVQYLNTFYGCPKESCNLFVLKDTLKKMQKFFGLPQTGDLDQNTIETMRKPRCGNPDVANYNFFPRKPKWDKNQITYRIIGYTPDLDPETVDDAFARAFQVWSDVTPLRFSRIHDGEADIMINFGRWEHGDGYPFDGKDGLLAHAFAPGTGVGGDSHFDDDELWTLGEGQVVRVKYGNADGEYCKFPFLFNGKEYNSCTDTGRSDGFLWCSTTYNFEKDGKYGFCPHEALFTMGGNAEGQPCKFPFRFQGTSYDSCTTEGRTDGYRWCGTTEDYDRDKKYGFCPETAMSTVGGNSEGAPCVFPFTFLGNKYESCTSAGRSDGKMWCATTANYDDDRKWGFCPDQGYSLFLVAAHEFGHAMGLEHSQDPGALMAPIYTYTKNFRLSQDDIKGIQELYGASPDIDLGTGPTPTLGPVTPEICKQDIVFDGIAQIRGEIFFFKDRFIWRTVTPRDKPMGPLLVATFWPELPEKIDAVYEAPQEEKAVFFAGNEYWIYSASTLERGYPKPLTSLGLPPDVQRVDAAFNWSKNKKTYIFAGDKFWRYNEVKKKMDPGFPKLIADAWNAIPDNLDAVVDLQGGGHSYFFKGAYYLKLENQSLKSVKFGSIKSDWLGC
How it was run: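 MMP-2 was incubated with synthetic substrate and inhibitor in 50 mM sodium borate, pH 8.5, for 30 min at 37 °C. TNBS (0.03%, m/v) was then added for 20 min at room temperature. Absorbance was read at 450 nm. IC50 is the mean ± standard deviation of triplicate experiments.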

[3] = Selectivity ratio of IC50 for MMP-2 to IC50 for pig kidney microsomal APN
Aminopeptidase N [4] = molecular target: Aminopeptidase N (Homo sapiens, UniProt P15144); experiment: Inhibition of APN in human HL60 cells assessed as hydrolysis of L-Leu-p-nitroanilide by spectrophotometry; type: cell-based, HL-60
Chain of Aminopeptidase N (Homo sapiens, UniProt P15144) (P15144 whole entry): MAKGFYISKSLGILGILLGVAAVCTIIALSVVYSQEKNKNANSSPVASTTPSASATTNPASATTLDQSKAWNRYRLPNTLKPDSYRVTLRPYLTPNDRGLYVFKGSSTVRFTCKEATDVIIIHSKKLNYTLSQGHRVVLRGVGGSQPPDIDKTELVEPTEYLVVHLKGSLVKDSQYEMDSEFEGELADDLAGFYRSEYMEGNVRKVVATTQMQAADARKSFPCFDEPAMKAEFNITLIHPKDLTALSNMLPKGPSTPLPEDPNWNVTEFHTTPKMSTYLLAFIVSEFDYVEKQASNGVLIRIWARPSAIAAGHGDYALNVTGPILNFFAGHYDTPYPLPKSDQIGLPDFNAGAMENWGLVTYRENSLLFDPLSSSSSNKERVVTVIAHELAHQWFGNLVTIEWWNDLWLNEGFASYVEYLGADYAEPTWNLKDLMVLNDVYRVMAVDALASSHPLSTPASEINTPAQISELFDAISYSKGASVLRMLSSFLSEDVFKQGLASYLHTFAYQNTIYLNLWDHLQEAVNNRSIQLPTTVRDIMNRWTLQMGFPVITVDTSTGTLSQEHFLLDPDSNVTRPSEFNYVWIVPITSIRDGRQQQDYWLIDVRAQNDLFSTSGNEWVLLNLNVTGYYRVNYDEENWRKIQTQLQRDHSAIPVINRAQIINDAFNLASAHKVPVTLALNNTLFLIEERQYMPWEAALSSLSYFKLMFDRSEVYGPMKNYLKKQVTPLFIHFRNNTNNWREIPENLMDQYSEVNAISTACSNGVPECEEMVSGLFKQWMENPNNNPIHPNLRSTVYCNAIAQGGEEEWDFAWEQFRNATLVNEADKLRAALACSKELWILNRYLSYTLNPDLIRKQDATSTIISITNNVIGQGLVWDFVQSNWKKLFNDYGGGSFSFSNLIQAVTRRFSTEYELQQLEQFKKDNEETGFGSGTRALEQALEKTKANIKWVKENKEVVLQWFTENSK
How it was run: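 Intact HL-60 cells suspended in PBS (1×10^5/well) served as the enzyme source, with L-Leu-p-nitroanilide as substrate. Cells were incubated at 37 °C with a range of inhibitor concentrations. Values are means of three independent experiments.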

HL-60 = experiment: Antiproliferative activity against human HL60 cells expressing high levels of APN after 48 hrs by MTT assay; type: functional, cell-based; details: HL-60, 48 h
How it was run: (§1)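 Cells kept in RPMI1640 plus 10% FBS at 37 °C, 5% CO2. Seeded 1×10^4/well and grown 4 h before inhibitors were added over a range of concentrations. After 48 h exposure, MTT (0.5 mg/mL) was added and the formazan dissolved in DMSO. Read-out was OD at 570 nm.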

MDA-MB-231 = experiment: Antiproliferative activity against human MDA-MB-231 cells expressing low levels of APN after 48 hrs by MTT assay; type: functional, cell-based; details: MDA-MB-231, 48 h; how it was run: as §1

Structure (SMILES)	IC50 (Aminopeptidase N [1]) [µM]	IC50 [2] [µM]	Ratio IC50 [3]	IC50 (Aminopeptidase N [4]) [µM]	IC50 (HL-60) [µM]	IC50 (MDA-MB-231) [µM]
N[C@@H](CNC(=O)[C@@H]1Cc2ccc(O)cc2CN1)[C@@H](O)c1ccc([N+](=O)[O-])cc1	441	> 1000	> 2.3			
N[C@@H](CS)C(=O)NC[C@H](N)[C@@H](O)c1ccc([N+](=O)[O-])cc1	12.4	152	12.7	248	2320	4220
NC[C@H](O)C(=O)NC[C@H](N)[C@@H](O)c1ccc([N+](=O)[O-])cc1	164	100				
CC(C)C[C@H](N)C(=O)N[C@H](Cc1ccccc1)C(=O)NC[C@H](N)[C@@H](O)c1ccc(I)cc1	11.3	86.6	7.7			
CC(C)C[C@H](NC(=O)[C@@H](O)[C@H](N)Cc1ccccc1)C(=O)O [UBENIMEX]		120				5080
CC(C)C[C@H](NC(=O)[C@H](N)Cc1ccccc1)C(=O)NC[C@H](N)[C@@H](O)c1ccc(N)cc1	31.6	94	3			
CC(C)C[C@H](N)C(=O)NC[C@H](N)[C@@H](O)c1ccc(I)cc1	30.6	120	3.9			
N[C@H](Cc1ccccc1)C(=O)NC[C@H](O)C(=O)NC[C@H](N)[C@@H](O)c1ccc([N+](=O)[O-])cc1	17.6	109	6.1	616	3150	7320
CC(C)C[C@H](NC(=O)[C@H](N)Cc1ccccc1)C(=O)NC[C@H](N)[C@@H](O)c1ccc(I)cc1	105	52.7	0.5			
N[C@H](Cc1ccccc1)C(=O)N[C@H](Cc1ccccc1)C(=O)NC[C@H](N)[C@@H](O)c1ccc(I)cc1	> 1000	107	< 0.1			
NC[C@H](O)C(=O)N[C@H](Cc1ccccc1)C(=O)NC[C@H](N)[C@@H](O)c1ccc([N+](=O)[O-])cc1	6.5	40.6	6.3	66.3	2040	4130
CC(C)C[C@H](NC(=O)[C@@H](O)CN)C(=O)NC[C@H](N)[C@@H](O)c1ccc([N+](=O)[O-])cc1	19.6	83.9	4.2			
N[C@H](Cc1ccccc1)C(=O)N[C@H](Cc1ccccc1)C(=O)NC[C@H](N)[C@@H](O)c1ccc([N+](=O)[O-])cc1	134	44.1	0.3			
N[C@@H](CO)C(=O)NC[C@H](N)[C@@H](O)c1ccc([N+](=O)[O-])cc1	423	331	0.8			
N[C@@H](Cc1ccc(O)cc1)C(=O)NC[C@H](N)[C@@H](O)c1ccc(I)cc1	21.6	42.2	2			
NCCCC[C@H](N)C(=O)NC[C@H](N)[C@@H](O)c1ccc([N+](=O)[O-])cc1	50.1	84.3	1.7			
NC[C@H](N)[C@@H](O)c1ccc([N+](=O)[O-])cc1	894	> 1000	> 1.1			
CC(C)C[C@H](NC(=O)[C@H](N)Cc1ccccc1)C(=O)NC[C@H](N)[C@@H](O)c1ccc([N+](=O)[O-])cc1	74.7	106	1.4			
CC(C)C[C@H](N)C(=O)NC[C@H](N)[C@@H](O)c1ccc(N)cc1	63.2	119	1.9			

Second part, the molecule after the results:

IC50 (Aminopeptidase N [1]) [µM]	IC50 [2] [µM]	Ratio IC50 [3]	IC50 (Aminopeptidase N [4]) [µM]	IC50 (HL-60) [µM]	IC50 (MDA-MB-231) [µM]	Structure (SMILES)
21.6	110	5				N[C@H](Cc1ccccc1)C(=O)N[C@@H](CO)C(=O)NC[C@H](N)[C@@H](O)c1ccc([N+](=O)[O-])cc1
30.6	40.4	1.3				Nc1ccc([C@H](O)[C@@H](N)CNC(=O)[C@@H](Cc2ccccc2)NC(=O)[C@H](N)Cc2ccccc2)cc1
114	111	1				Nc1ccc([C@H](O)[C@@H](N)CNC(=O)[C@@H](N)Cc2ccc(O)cc2)cc1
42.2	67.4	1.6				N[C@H](Cc1ccccc1)C(=O)NC[C@H](N)[C@@H](O)c1ccc([N+](=O)[O-])cc1
136	157	1.2				NCCCC[C@H](N)C(=O)NC[C@H](N)[C@@H](O)c1ccc(N)cc1
80.6	143	1.8				CC(C)C[C@H](N)C(=O)NC[C@H](N)[C@@H](O)c1ccc([N+](=O)[O-])cc1
9.4	173	19.2	290	2150	1320	CC(C)C[C@H](N)C(=O)N[C@H](Cc1ccccc1)C(=O)NC[C@H](N)[C@@H](O)c1ccc([N+](=O)[O-])cc1
6.1	134	22.3	39.4	1340	3650	CC(C)C[C@H](N)C(=O)N[C@H](Cc1ccccc1)C(=O)NC[C@H](N)[C@@H](O)c1ccc(N)cc1
39.2	61.3	1.6				N[C@@H](Cc1ccc(O)cc1)C(=O)NC[C@H](N)[C@@H](O)c1ccc([N+](=O)[O-])cc1
141	149	1.1				Nc1ccc([C@H](O)[C@@H](N)CNC(=O)[C@H](N)Cc2ccccc2)cc1

Reference: ChEMBL document CHEMBL1817563, “Novel aminopeptidase N (APN/CD13) inhibitors derived from chloramphenicol amine” (Bioorg Med Chem, 2011)
